Series [1] in a line: Lipophilicity, log D of the compound. It counts as physicochemical. To be noted: octanol/water.
The nature of series [2]: Metabolic stability in rat liver microsomes assessed as metabolic rate at 1 uM preincubated for 5 mins followed by NADPH addition and measured up to 30 mins by LC/MS-MS analysis. The following applies: 0.5 h. Type of series: ADME, Microsome.
Series [3] in a line: Metabolic stability in human liver microsomes assessed as metabolic rate at 1 uM preincubated for 5 mins followed by NADPH addition and measured up to 30 mins by LC/MS-MS analysis. It counts as ADME, Microsome. To be noted: 0.5 h. For orientation: Liver microsomes are vesicles of endoplasmic reticulum, rich in cytochrome P450 enzymes.
Series [4] in a line: Half life in BALB/c mouse at 1 mg/kg, iv measured upto 24 hrs by LC/MS-MS analysis. Type of series: ADME, organism-based. The following applies: in vivo.
Series [5] can be described thus: Clearance in BALB/c mouse at 1 mg/kg, iv measured upto 24 hrs by LC/MS-MS analysis. Type of series: ADME, organism-based. The following applies: in vivo.
Series [6] in a line: Oral bioavailability in BALB/c mouse at 10 mg/kg measured upto 24 hrs by LC/MS-MS analysis. Type of series: ADME, organism-based. The following applies: in vivo. The procedure, abridged: (§1)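 Pharmacokinetics were run with an IV dose of 1 mg/kg and a PO dose of 10 mg/kg. Parameters reported were AUClast, Cmax, CL, T1/2, Vss and %F.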
Series [7] is described as follows: Volume of distribution at steady state in BALB/c mouse at 1 mg/kg, iv measured upto 24 hrs by LC/MS-MS analysis. It counts as ADME, organism-based. To be noted: in vivo, read-out: Vdss. The procedure, abridged:
as §1

Series [8] can be described thus: AUClast in BALB/c mouse at 1 mg/kg, iv measured upto 24 hrs by LC/MS-MS analysis. It counts as ADME, organism-based. Further details: time < 24 hr, dose 1 mg/kg, route intravenous. To be noted: in vivo.
Series [9] can be described thus: Cmax in BALB/c mouse at 10 mg/kg, po measured upto 24 hrs by LC/MS-MS analysis. It counts as ADME, organism-based. Further details: dose 10 mg/kg, route oral. To be noted: in vivo.
A short description of series [10]: AUClast in BALB/c mouse at 10 mg/kg, po measured upto 24 hrs by LC/MS-MS analysis. Type of series: ADME, organism-based. The arrangement: dose 10 mg/kg, time < 24 hr, route oral. The following applies: in vivo.
Series [11] in a line: Metabolic stability in mouse liver microsomes assessed as metabolic rate at 1 uM preincubated for 5 mins followed by NADPH addition and measured up to 30 mins by LC/MS-MS analysis. Type of series: ADME, Microsome. To be noted: 0.5 h.
Series [12] is described as follows: Cmax in BALB/c mouse at 1 mg/kg, iv measured upto 24 hrs by LC/MS-MS analysis. Type of series: ADME, organism-based. The arrangement: dose 1 mg/kg, route intravenous. To be noted: in vivo.

As a reminder, the logD is lipophilicity at a set pH, counting ionised and neutral species. A low value points to lower lipophilicity. One may read the half-life as how long it takes for the measured level to halve. Lower therefore signals fast loss. As a reminder, the clearance is the rate of elimination divided by the concentration. Low readings indicate a low capacity for elimination, high ones a high capacity for elimination. In general, bioavailability refers to dose-corrected exposure relative to a reference, in per cent. Low readings indicate little systemic uptake, high ones much systemic uptake. Broadly, the AUC(0-t) is exposure summed from dosing to a finite time, without extrapolation to infinity. Broadly, the Cmax is the peak of the concentration-time curve.

In the case of `O=S(=O)(Nc1ncc(F)cn1)c1ccc2c(c1)OCC[C@@H]2c1ccc(C(F)(F)F)cc1-c1ccc(F)cn1`, in series [1], the logD is 3.

Regarding `O=S(=O)(Nc1ncc(F)cn1)c1ccc2c(c1)OCC[C@@H]2c1ccc(C(F)(F)F)cc1-c1ccc(F)nc1`, in series [1], the pH-dependent lipophilicity (logD) came out at 2.9.

Consider `O=S(=O)(Nc1nccs1)c1ccc2c(c1)OCC[C@@H]2c1ccc(C(F)(F)F)cc1N1CCNCC1`, for which the logD in [1] came out at 1.4.

For the compound `O=S(=O)(Nc1ncccn1)c1ccc2c(c1)CC[C@@H]2c1ccc(C(F)(F)F)cc1N1CCOCC1`, the logD in series [1] turned out to be 2.9.

For `O=S(=O)(Nc1nccs1)c1ccc2c(c1)OCC[C@@H]2c1ccc(C(F)(F)F)cc1-c1ccc(F)nc1`, the values for the Drug metabolism in series [2], in series [3] and in series [11] were 0.05 nmol/min/mg, 0.03 nmol/min/mg and 0.04 nmol/min/mg, respectively. Moreover, in series [1], the logD worked out at 3.2. In [4], the half-life is 2.8 h. In addition, the clearance in series [5] turned out to be 14 mL/min/kg. Further, the bioavailability in series [6] turned out to be 95%. In [7], the Vd is 2.9 L/kg. Further, the figures for the exposure AUC(0-t) at 24 h in series [8] and in series [10] were 2 µM·h and 19 µM·h, respectively. Further, the Cmax in series [9] came out at 4200 nM; in series [12] it was 800 nM.

With `Cn1nccc1-c1cc(C(F)(F)F)ccc1[C@H]1CCOc2cc(S(=O)(=O)Nc3cnccn3)ccc21`, the logD in [1] came to 1.8.

For `O=S(=O)(Nc1nccs1)c1ccc2c(c1)OCC[C@H]2c1ccc(C(F)(F)F)cc1-c1ccc(F)cc1`, in [1], the logD is 4.5.

`O=S(=O)(Nc1nccs1)c1ccc2c(c1)OCC[C@@H]2c1ccc(C(F)(F)F)cc1-c1nccs1`: the logD in series [1] is 3.3.

The compound `O=S1(=O)CCN(c2cc(C(F)(F)F)ccc2[C@H]2CCOc3cc(S(=O)(=O)Nc4nccs4)ccc32)CC1` yielded a logD in [1] of 2.5.

For the compound `Cc1ccc(-c2cc(C(F)(F)F)ccc2[C@H]2CCc3cc(S(=O)(=O)Nc4ncccn4)ccc32)cn1`, the log distribution coefficient (logD) in series [1] was determined as 2.8.

Turning to `Cc1nc(-c2cc(C(F)(F)F)ccc2[C@@H]2CCOc3cc(S(=O)(=O)Nc4nccs4)ccc32)co1`, the logD in [1] is 2.9.

`Cc1ccc(-c2cc(C(F)(F)F)ccc2[C@H]2CCOc3cc(S(=O)(=O)Nc4cccc(F)n4)ccc32)cn1` yielded a logD in [1] of 3.7.

`Cc1nc(-c2cc(C(F)(F)F)ccc2[C@H]2CCOc3cc(S(=O)(=O)Nc4ncc(F)cn4)ccc32)co1` showed a pH-dependent lipophilicity (logD) in series [1] of 2.8.

`O=S(=O)(Nc1nccs1)c1ccc2c(c1)OCC[C@H]2c1ccc(C(F)(F)F)cc1-c1nccs1` yielded a pH-dependent lipophilicity (logD) in [1] of 3.3.

Turning to `Cn1nccc1-c1cc(C(F)(F)F)ccc1[C@H]1CCOc2cc(S(=O)(=O)Nc3ccc(F)cn3)ccc21`, the log distribution coefficient (logD) in series [1] worked out at 3.8.

The compound `CN1CCN(c2cc(C(F)(F)F)ccc2[C@H]2CCOc3cc(S(=O)(=O)Nc4nccs4)ccc32)CC1` registered a logD in series [1] of 2.1.

`O=S(=O)(Nc1ncccn1)c1ccc2c(c1)CC[C@@H]2c1ccc(C(F)(F)F)cc1-c1ccc(F)nc1` returned a log distribution coefficient (logD) in series [1] of 3.2.

As for `Cc1nc(-c2cc(C(F)(F)F)ccc2[C@H]2CCOc3cc(S(=O)(=O)Nc4cccc(F)n4)ccc32)co1`, the logD in series [1] worked out at 4.

Compound `O=S(=O)(Nc1ncccn1)c1ccc2c(c1)OCC[C@@H]2c1ccc(C(F)(F)F)cc1-c1ccc(F)cn1` came in with a logD in [1] of 2.9.

In the case of `O=S(=O)(Nc1nccs1)c1ccc2c(c1)OCC[C@@H]2c1ccc(C(F)(F)F)cc1-c1ccc(F)cn1`, the pH-dependent lipophilicity (logD) in [1] was 3.5.

In series [1], `Cn1nccc1-c1cc(C(F)(F)F)ccc1[C@H]1CCOc2cc(S(=O)(=O)Nc3ncc(F)cn3)ccc21` came in with a logD of 2.5.

In [1], `Cn1nccc1-c1cc(C(F)(F)F)ccc1[C@H]1CCOc2cc(S(=O)(=O)Nc3ccncn3)ccc21` yielded a logD of 1.8.

Turning to `O=S(=O)(Nc1nccs1)c1ccc2c(c1)OCC[C@@H]2c1ccc(C(F)(F)F)cc1-c1ccc(F)cc1`, the log distribution coefficient (logD) in series [1] is 4.5.

Regarding `O=S(=O)(Nc1ccncn1)c1ccc2c(c1)OCC[C@@H]2c1ccc(C(F)(F)F)cc1N1CCOCC1`, in series [1], the pH-dependent lipophilicity (logD) is 2.

As for `O=C1OCCN1c1cc(C(F)(F)F)ccc1[C@H]1CCOc2cc(S(=O)(=O)Nc3nccs3)ccc21`, the logD in series [1] is 2.1.

`O=S(=O)(Nc1nccs1)c1ccc2c(c1)OCC[C@H]2c1ccc(C(F)(F)F)cc1-n1ccnn1` showed a pH-dependent lipophilicity (logD) in series [1] of 2.3.

In series [1], `O=S(=O)(Nc1ncc(F)cn1)c1ccc2c(c1)OCC[C@@H]2c1ccc(C(F)(F)F)cc1N1CCOCC1` registered a logD of 2.8.

`Cn1nccc1-c1cc(C(F)(F)F)ccc1[C@H]1CCOc2cc(S(=O)(=O)Nc3cccc(F)n3)ccc21`: the log distribution coefficient (logD) in [1] turned out to be 3.6.

In [1], `Cc1ccc(-c2cc(C(F)(F)F)ccc2[C@H]2CCOc3cc(S(=O)(=O)Nc4ncc(F)cn4)ccc32)cn1` gave a logD of 2.5.

Turning to `O=S(=O)(Nc1ccncn1)c1ccc2c(c1)OCC[C@@H]2c1ccc(C(F)(F)F)cc1-c1ccc(F)nc1`, the logD in series [1] is 2.3.

In series [1], `Cc1nc(-c2cc(C(F)(F)F)ccc2[C@H]2CCOc3cc(S(=O)(=O)Nc4nccs4)ccc32)co1` showed a logD of 2.9.

`Cn1nccc1-c1cc(C(F)(F)F)ccc1[C@H]1CCOc2cc(S(=O)(=O)Nc3cccnn3)ccc21` gave a logD in [1] of 2.2.

The compound `Cc1nc(-c2cc(C(F)(F)F)ccc2[C@H]2CCOc3cc(S(=O)(=O)Nc4ncccn4)ccc32)co1` came in with a log distribution coefficient (logD) in series [1] of 2.8.

`Cc1ccc(-c2cc(C(F)(F)F)ccc2[C@H]2CCOc3cc(S(=O)(=O)Nc4ccncn4)ccc32)cn1` showed a pH-dependent lipophilicity (logD) in series [1] of 3.

Take `O=C1COCCN1c1cc(C(F)(F)F)ccc1[C@H]1CCOc2cc(S(=O)(=O)Nc3nccs3)ccc21`: the logD in series [1] turned out to be 1.8.

On to `Cn1nccc1-c1cc(C(F)(F)F)ccc1[C@H]1CCOc2cc(S(=O)(=O)Nc3nccs3)ccc21`, for which the Drug metabolism in series [2] was 0.04 nmol/min/mg; in [3] it was 0.05 nmol/min/mg; in series [11] it was 0.1 nmol/min/mg. The compound also displayed a logD in series [1] of 2.2. This compound had a half-life in [4] of 2 h. This compound gave a clearance in series [5] of 14 mL/min/kg. The compound also registered a bioavailability in series [6] of 68%. For the same compound, the Vd in [7] was determined as 2.2 L/kg. The area under the curve AUC(0-t) at 24 h in [8] is 2.2 µM·h; in series [10], 15 µM·h. In addition, the values for the Cmax in series [9] and in series [12] were 6000 nM and 1300 nM, respectively.

As for `O=S(=O)(Nc1nccs1)c1ccc2c(c1)OCC[C@@H]2c1ccc(C(F)(F)F)cc1-n1ccnn1`, the Drug metabolism in series [2], in [3] and in series [11] was 0.02 nmol/min/mg throughout. This compound also had a logD in series [1] of 2.3. The same compound showed a half-life in series [4] of 0.4 h. Besides, the clearance in series [5] was found to be 37 mL/min/kg. In [6], this compound displayed a bioavailability of 79%. For the same compound, the Vd in [7] turned out to be 1 L/kg. For the same compound, the AUC(0-t) at 24 h in series [8] is 0.9 µM·h; in series [10], 7.1 µM·h. Besides, the maximum concentration (Cmax) in [9] turned out to be 3000 nM; in series [12] it was 2200 nM.

The compound `O=S(=O)(Nc1cccc(F)n1)c1ccc2c(c1)OCC[C@@H]2c1ccc(C(F)(F)F)cc1N1CCOCC1` came in with a pH-dependent lipophilicity (logD) in series [1] of 4.1.

Take `Cn1nccc1-c1cc(C(F)(F)F)ccc1[C@@H]1CCOc2cc(S(=O)(=O)Nc3nccs3)ccc21`: in series [1], the logD was 2.2.

Take `O=S(=O)(Nc1ccncn1)c1ccc2c(c1)OCC[C@@H]2c1ccc(C(F)(F)F)cc1-c1ccc(F)cn1`: the pH-dependent lipophilicity (logD) in series [1] was determined as 3.

For `Cn1nccc1-c1cc(C(F)(F)F)ccc1[C@H]1CCOc2cc(S(=O)(=O)Nc3cc(F)ccn3)ccc21`, in [1], the logD is 3.2.

For the origin of these results see ChEMBL document CHEMBL4627393, “Discovery of Potent, Selective, and State-Dependent NaV1.7 Inhibitors with Robust Oral Efficacy in Pain Models: Structure-Activity Relationship and Optimization of Chroman and Indane Aryl Sulfonamides” (J Med Chem, 2020).
